Data published in ChEMBL document CHEMBL3745688, “Discovery of novel hybrids of diaryl-1,2,4-triazoles and caffeic acid as dual inhibitors of cyclooxygenase-2 and 5-lipoxygenase for cancer therapy” (Eur J Med Chem, 2016).

Experiments:
A549 [1] = assay: Cell cycle arrest in human A549 cells assessed as accumulation at G1 phase at 1 uM after 72 hrs by propidium iodide staining based flow cytometry (reference value: 53.66%); assay type: functional
[2] = target: T1, Polyunsaturated fatty acid 5-lipoxygenase (Rattus norvegicus, UniProt P12527); assay: Inhibition of 5-LOX in Sprague-Dawley rat leukocytes assessed as A23187 stimulated LTB4 production pretreated for 30 mins followed by addition of A23187 for 30 mins by EIA; assay type: cell-based
T1 sequence (P12527 whole entry): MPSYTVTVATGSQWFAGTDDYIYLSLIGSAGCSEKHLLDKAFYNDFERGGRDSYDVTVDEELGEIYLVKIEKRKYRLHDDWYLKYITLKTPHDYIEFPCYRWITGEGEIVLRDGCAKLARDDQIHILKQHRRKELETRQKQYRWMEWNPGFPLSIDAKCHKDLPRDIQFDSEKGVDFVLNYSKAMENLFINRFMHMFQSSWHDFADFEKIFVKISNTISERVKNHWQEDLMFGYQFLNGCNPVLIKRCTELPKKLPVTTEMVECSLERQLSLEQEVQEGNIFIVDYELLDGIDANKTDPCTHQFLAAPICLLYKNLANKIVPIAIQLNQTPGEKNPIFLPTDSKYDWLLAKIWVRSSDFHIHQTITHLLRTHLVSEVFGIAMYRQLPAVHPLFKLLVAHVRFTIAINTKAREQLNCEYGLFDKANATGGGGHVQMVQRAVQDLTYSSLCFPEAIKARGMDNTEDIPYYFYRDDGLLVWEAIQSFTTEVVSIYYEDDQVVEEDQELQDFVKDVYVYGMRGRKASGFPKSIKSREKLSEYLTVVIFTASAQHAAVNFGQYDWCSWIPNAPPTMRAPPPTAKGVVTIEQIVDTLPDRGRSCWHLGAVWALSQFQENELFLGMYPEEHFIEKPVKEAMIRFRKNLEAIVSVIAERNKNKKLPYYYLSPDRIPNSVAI
Outline: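 Rat peritoneal leukocytes collected from Sprague-Dawley rats primed i.p. with 0.2% glycogen (20 mL/kg). Cells in Hanks solution plated at 1.0×10^6/well and held 10 min at 37 °C. Pretreated 30 min with L-cysteine (10 mM), indomethacin (1 mg/L) and compound or DMSO. A23187 added for 30 min. LTB4 in the clarified supernatant measured by EIA; % inhibition from OD; IC50 by Bliss method.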

A549 [3] = assay: Induction of apoptosis in human A549 cells assessed as early apoptotic cells at 25 uM after 72 hrs by annexinV-APC/7-AAD staining based flow cytometry (reference value: 5.7%); assay type: functional
[4] = target: T2, Prostaglandin G/H synthase 1 (Bos taurus, UniProt O62664); assay: Inhibition of COX1 in calf endotheliocyte assessed as 6keto-PGF1alpha production pretreated for 20 mins followed by addition of 10 uM arachidonic acid as substrate for 20 mins by radioimmuno assay
T2 sequence (O62664 whole entry): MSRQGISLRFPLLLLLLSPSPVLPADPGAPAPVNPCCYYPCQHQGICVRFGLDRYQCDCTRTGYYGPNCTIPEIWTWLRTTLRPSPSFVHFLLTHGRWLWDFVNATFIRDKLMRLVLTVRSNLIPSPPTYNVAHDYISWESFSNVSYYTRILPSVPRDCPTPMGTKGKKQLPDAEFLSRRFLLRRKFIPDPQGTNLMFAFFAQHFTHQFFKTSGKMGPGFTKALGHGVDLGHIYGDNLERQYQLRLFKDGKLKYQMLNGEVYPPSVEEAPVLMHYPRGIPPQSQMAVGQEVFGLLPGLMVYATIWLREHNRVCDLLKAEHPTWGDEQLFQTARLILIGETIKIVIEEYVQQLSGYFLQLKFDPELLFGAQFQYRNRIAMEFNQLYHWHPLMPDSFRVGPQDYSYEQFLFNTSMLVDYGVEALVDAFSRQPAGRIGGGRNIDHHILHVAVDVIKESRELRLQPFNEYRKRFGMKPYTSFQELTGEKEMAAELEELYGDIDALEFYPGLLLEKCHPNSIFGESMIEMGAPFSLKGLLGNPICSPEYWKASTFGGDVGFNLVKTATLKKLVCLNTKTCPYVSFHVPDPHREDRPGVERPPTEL
Outline: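 Endothelial cells from neonatal calf thoracic aorta plated at 1.0×10^6 in DMEM with 10% FBS and grown 24 h at 37 °C in 5% CO₂. Compound or DMSO added for 20 min, then arachidonic acid (10 μM) for another 20 min. 6-keto-PGF1α in the medium quantified by radioimmunoassay. IC50 is the mean of four determinations.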

IC50 [2]: 0.71 µM
IC50 [4]: 12.6 µM
SMILES: CS(=O)(=O)c1ccc(-c2nc(SCCCOC(=O)/C=C/c3ccc(O)c(O)c3)nn2-c2ccc(F)cc2)cc1
Activity (A549 [1]): 49.85%
Activity (A549 [3]): 37.2%
